In brackets after ≈: the same amount, converted by molar mass. Entries after “also recorded” stand apart in the source; their conditions may differ.
Assays:
U87 cells = assay: CCK-8 cytotoxicity assay, U87 cells; assay type: cell-based, human
Outline: (§1)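 CCK-8 viability assay in cells grown in high-glucose DMEM with 10% FBS at 37°C, 5% CO2. Peptide alone was tested at 0, 15, 30, 60 and 120 μg/mL in medium with 10% serum. Blank wells received medium only. Because the test material carries a fluorescent label, parallel wells without CCK-8 gave a D(450) background, which was subtracted. Viability (%) = (experimental − blank)/(control − blank) × 100. Three independent repeats, mean ± SD, t-test/one-way ANOVA.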

FLT4 = conditions: cited from earlier work
[1] = cited from earlier work
[2] = after combining with nanoprobes; cited from earlier work
HEB cells = assay: CCK-8 cytotoxicity assay, HEB cells; assay type: cell-based, human; conditions: TMVP1 0, 15, 30, 60, 120 μg/mL, P>0.05
Outline: as §1

FLT4 protein = assay: Surface plasmon resonance; assay type: binding; conditions: TMVP1 10 mg/mL; FLT4 protein 0.6 mg/mL on CM5 chip
Outline: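 SPR on a […]. Recombinant FLT4 protein (0.6 mg/mL) was coupled directly to a CM5 chip as the solid phase. The peptide (10 mg/mL) was run as analyte in the mobile phase. The maximum binding response within 150 s was recorded in RU, where 1 RU = 1 pg/mm² surface change.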

[3] = UV-visible spectrophotometry of TMVP1 coupling rate; assay type: physicochemical; conditions: FAM-labeled TMVP1
Outline: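 Coupling efficiency of the FAM-labelled peptide to liposomes was measured by UV-visible absorbance at 456 nm, before and after coupling. Coupling rate = (absorbance decrease)/(absorbance before coupling) × 100%. Liposome-bound peptide concentration was estimated from this rate.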

[4] = tested on: FLT4 protein (U87 and U373 cells); assay: Fluorescent peptide in vitro binding / colocalization with FLT4; assay type: cell-based, human; conditions: FAM-labeled TMVP1; confocal, green and red light brightness 110

Compound	IC50 (U87 cells; Homo sapiens, U-87 MG, read-out: IC50 (cytotoxicity))	cytotoxicity of peptide alone towards U87 cells (U87 cells; CCK-8, U87 cells, TMVP1 0, 15, 30, 60, 120 μg/mL, P>0.05)	binding speed to FLT4 versus traditional monoclonal antibodies (FLT4)	immunogenicity versus traditional monoclonal antibodies [1]	biocompatibility and in vivo stability [2]	biological toxicity of peptide alone to HEB cells (HEB cells)	binding affinity to FLT4 (in words) (FLT4 protein)	absorbance after coupling TMVP1 ([3]; 456 nm)	absorbance before coupling TMVP1 ([3]; 456 nm)	TMVP1 coupling rate ([3]; absorbance at 456 nm, (absorbance decrease before and after coupling)/(absorbance before coupling) × 100%)	TMVP1 concentration (from coupling rate) ([3]; estimated from coupling rate)	fluorescence intensity, U87 versus U373 cell line [4]
Cn1nnc2c(C(N)=O)ncn2c1=O [TMZ, Temozolomide, reference compound]	48.4 µg/mL (≈ 249 µM)	–	–	–	–	–	–	–	–	–	–	–
LARGR [TMVP1]	–	did not show significant cytotoxicity towards U87 cells; also recorded: no significant biological toxicity	faster binding speed	lower immunogenicity than traditional monoclonal antibodies	good biocompatibility and in vivo stability	no significant biological toxicity	strong binding affinity	0.069	0.296	76.68%	around 0.153 mg/mL	the fluorescence intensity in the U87 cell line was higher than in the U373 cell line

— PMC12034291 (International Journal of Nanomedicine, 2025)
